Measurements taken from ChEMBL document CHEMBL3627612, “Hirsutinolide Series Inhibit Stat3 Activity, Alter GCN1, MAP1B, Hsp105, G6PD, Vimentin, TrxR1, and Importin α-2 Expression, and Induce Antitumor Effects against Human Glioma” (J Med Chem, 2015).
Calls of active or inactive are those of the source.

Legend:
Type in all cases: functional, cell-based
[1] = tested on: U-251; assay: Induction of apoptosis in human U251MG cells assessed as PARP level at 0.5 to 10 nM after 24 to 48 hrs by immunoblot analysis
How it was run: (§1)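 U251MG human glioma cells (RPMI or DMEM, 10% FBS, 1% nonessential amino acids) treated for 24 or 48 h, with paclitaxel or staurosporine run alongside. Whole-cell lysates were prepared and analysed by SDS-PAGE and immunoblotting, probing for PARP and caspase 3 cleavage as apoptosis markers.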

[2] = tested on: U-251; assay: Induction of apoptosis in human U251MG cells assessed as cleaved caspase 3 level at 0.5 to 10 nM after 24 to 48 hrs by immunoblot analysis; how it was run: as §1
[3] = tested on: U-251; assay: Antimitotic activity in human U251MG cells assessed as defect in sister chromatid segragation at 0.1 uM after 15 hrs confocal microscopic analysis
How it was run: (§2)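 U251MG on coverslips synchronized by double thymidine block (2 mM), released 9 h, treated 15 h (8 μM; paclitaxel 100 nM). Fixed 4% paraformaldehyde, digitonin-permeabilized, BSA-blocked, stained for β-tubulin and MAP1B with DAPI counterstain; chromatid structure and segregation scored by confocal microscopy.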

[4] = tested on: U-251; assay: Induction of apoptosis in human U251MG cells assessed as cleaved caspase-3 level at […] after 24 to 48 hrs by immunoblot analysis
[5] = tested on: U-251; assay: Induction of apoptosis in human U251MG cells assessed as PARP level at […] after 24 to 48 hrs by immunoblot analysis
[6] = tested on: U-251; assay: Antimitotic activity in human U251MG cells assessed as defect in chromatid structure at 0.1 uM after 15 hrs confocal microscopic analysis; how it was run: as §2

Measured: Activity

CN[C@@H]1C[C@H]2O[C@@](C)([C@@H]1OC)n1c3ccccc3c3c4c(c5c6ccccc6n2c5c31)C(=O)NC4
active: [1] | [2]

CC(=O)O[C@H]1C(=O)[C@@]2(C)[C@H]([C@H](OC(=O)c3ccccc3)[C@]3(O)C[C@H](OC(=O)[C@H](O)[C@@H](NC(=O)c4ccccc4)c4ccccc4)C(C)=C1C3(C)C)[C@]1(OC(C)=O)CO[C@@H]1C[C@@H]2O
active: [3] | [4] | [5] | [6]
